Test system: Human immunodeficiency virus 1
Assay: Antiviral activity against HIV1 isolate 217 harboring reverse transcriptase D67N/K70E/M184V mutant gene by phenosense assay
Type: functional, organism-based
Conditions: Human immunodeficiency virus 1, isolate 217
How it was run: (§1)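 PhenoSense HIV recombinant virus assay: patient-derived HIV-1 with major NRTI resistance mutations tested against increasing drug concentrations to give inhibition curves. EC50 is the concentration giving 50% inhibition. Fold change is the test recombinant EC50 divided by the EC50 of a drug-sensitive wild-type reference virus. Panel of 30 NRTI-resistant isolates plus two wild-type viruses.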

| Structure (SMILES) | EC50 |
| --- | --- |
| Nc1nc(=O)n([C@@H]2CS[C@H](CO)O2)cc1F [EMTRICITABINE] | > 100 µM |

Test system: Human immunodeficiency virus 1
Assay: Antiviral activity against HIV1 isolate 063 harboring reverse transcriptase M41L/D67N/K70R/M184V/L210W/T215Y/K219E mutant gene by phenosense assay relative to wild type
Type: functional
Conditions: not given
How it was run: (§2)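 Recombinant-virus PhenoSense HIV assay run on a panel of 30 NRTI-resistant HIV-1 mutants and two wild-type viruses. Each virus is tested across increasing drug concentrations to give an inhibition curve and EC50. Fold change is the test recombinant EC50 divided by the EC50 of the drug-sensitive wild-type reference virus.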

| Structure (SMILES) | fold change (FC) |
| --- | --- |
| Nc1nc(=O)n([C@@H]2CS[C@H](CO)O2)cc1F [EMTRICITABINE] | >88 |

Test system: Human immunodeficiency virus 1
Assay: Antiviral activity against HIV1 isolate 066 harboring reverse transcriptase 184V mutant gene by phenosense assay relative to wild type
Type: functional
Conditions: not given
How it was run: as §2

| Structure (SMILES) | fold change (FC) |
| --- | --- |
| Nc1nc(=O)n([C@@H]2CS[C@H](CO)O2)cc1F [EMTRICITABINE] | >88 |

Test system: Human immunodeficiency virus 1
Assay: Antiviral activity against HIV1 isolate 069 harboring reverse transcriptase D67E/T69SSG/V75M/M184V/L210W/T215Y mutant gene by phenosense assay relative to wild type
Type: functional
Conditions: not given
How it was run: as §2

| Structure (SMILES) | fold change (FC) |
| --- | --- |
| Nc1nc(=O)n([C@@H]2CS[C@H](CO)O2)cc1F [EMTRICITABINE] | >88 |

Test system: Human immunodeficiency virus 1
Assay: Antiviral activity against HIV1 isolate 070 harboring reverse transcriptase 65R/S68G mutant gene by phenosense assay relative to wild type
Type: functional
Conditions: not given
How it was run: as §2

| Structure (SMILES) | fold change (FC) |
| --- | --- |
| Nc1nc(=O)n([C@@H]2CS[C@H](CO)O2)cc1F [EMTRICITABINE] | 17 |

Test system: Human immunodeficiency virus 1
Assay: Antiviral activity against HIV1 isolate 071 harboring reverse transcriptase 65R/S68N/184V mutant gene by phenosense assay relative to wild type
Type: functional
Conditions: not given
How it was run: as §2

| Structure (SMILES) | fold change (FC) |
| --- | --- |
| Nc1nc(=O)n([C@@H]2CS[C@H](CO)O2)cc1F [EMTRICITABINE] | >88 |

Test system: Human immunodeficiency virus 1
Assay: Antiviral activity against HIV1 isolate 162 harboring reverse transcriptase A62V/V75I/F77L/Y115F/F116Y/Q151M/M184V mutant gene by phenosense assay relative to wild type
Type: functional
Conditions: not given
How it was run: as §2

| Structure (SMILES) | fold change (FC) |
| --- | --- |
| Nc1nc(=O)n([C@@H]2CS[C@H](CO)O2)cc1F [EMTRICITABINE] | >88 |

Test system: Human immunodeficiency virus 1
Assay: Antiviral activity against HIV1 isolate 180 harboring reverse transcriptase K65R mutant gene obtained as site-directed mutant of NL4-3 by phenosense assay relative to wild type
Type: functional
Conditions: not given
How it was run: as §2

| Structure (SMILES) | fold change (FC) |
| --- | --- |
| Nc1nc(=O)n([C@@H]2CS[C@H](CO)O2)cc1F [EMTRICITABINE] | 11 |

Test system: Human immunodeficiency virus 1
Assay: Antiviral activity against HIV1 isolate 192 harboring reverse transcriptase M41L/T215Y mutant gene by phenosense assay relative to wild type
Type: functional
Conditions: not given
How it was run: as §2

| Structure (SMILES) | fold change (FC) |
| --- | --- |
| Nc1nc(=O)n([C@@H]2CS[C@H](CO)O2)cc1F [EMTRICITABINE] | 2.7 |

Test system: Human immunodeficiency virus 1
Assay: Antiviral activity against HIV1 isolate 194 harboring reverse transcriptase M41L/T215Y/M184V mutant gene by phenosense assay relative to wild type
Type: functional
Conditions: not given
How it was run: as §2

| Structure (SMILES) | fold change (FC) |
| --- | --- |
| Nc1nc(=O)n([C@@H]2CS[C@H](CO)O2)cc1F [EMTRICITABINE] | >88 |

Test system: Human immunodeficiency virus 1
Assay: Antiviral activity against HIV1 isolate 201 harboring reverse transcriptase M41L/L210W/T215Y mutant gene by phenosense assay relative to wild type
Type: functional
Conditions: not given
How it was run: as §1

| Structure (SMILES) | fold change (FC) |
| --- | --- |
| Nc1nc(=O)n([C@@H]2CS[C@H](CO)O2)cc1F [EMTRICITABINE] | 1.9 |

Test system: Human immunodeficiency virus 1
Assay: Antiviral activity against HIV1 isolate 203 harboring reverse transcriptase M41L/L210W/T215Y/M184V mutant gene by phenosense assay relative to wild type
Type: functional
Conditions: not given
How it was run: as §1

| Structure (SMILES) | fold change (FC) |
| --- | --- |
| Nc1nc(=O)n([C@@H]2CS[C@H](CO)O2)cc1F [EMTRICITABINE] | >88 |

Test system: Human immunodeficiency virus 1
Assay: Antiviral activity against HIV1 isolate 204 harboring reverse transcriptase M41L/L210W/T215Y/M184V mutant gene by phenosense assay relative to wild type
Type: functional
Conditions: not given
How it was run: as §1

| Structure (SMILES) | fold change (FC) |
| --- | --- |
| Nc1nc(=O)n([C@@H]2CS[C@H](CO)O2)cc1F [EMTRICITABINE] | >88 |

Test system: Human immunodeficiency virus 1
Assay: Antiviral activity against HIV1 isolate 206 harboring reverse transcriptase D67N/K70R mutant gene by phenosense assay relative to wild type
Type: functional
Conditions: not given
How it was run: as §1

| Structure (SMILES) | fold change (FC) |
| --- | --- |
| Nc1nc(=O)n([C@@H]2CS[C@H](CO)O2)cc1F [EMTRICITABINE] | 2.9 |

Test system: Human immunodeficiency virus 1
Assay: Antiviral activity against HIV1 isolate 211 harboring reverse transcriptase D67N/K70R/T215F/K219E/M184V mutant gene by phenosense assay relative to wild type
Type: functional
Conditions: not given
How it was run: as §1

| Structure (SMILES) | fold change (FC) |
| --- | --- |
| Nc1nc(=O)n([C@@H]2CS[C@H](CO)O2)cc1F [EMTRICITABINE] | >88 |

Test system: Human immunodeficiency virus 1
Assay: Antiviral activity against HIV1 isolate 212 harboring reverse transcriptase L210W/T215Y mutant gene by phenosense assay relative to wild type
Type: functional
Conditions: not given
How it was run: as §1

| Structure (SMILES) | fold change (FC) |
| --- | --- |
| Nc1nc(=O)n([C@@H]2CS[C@H](CO)O2)cc1F [EMTRICITABINE] | 2.3 |

Test system: Human immunodeficiency virus 1
Assay: Antiviral activity against HIV1 isolate 217 harboring reverse transcriptase D67N/K70E/M184V mutant gene by phenosense assay relative to wild type
Type: functional
Conditions: not given
How it was run: as §1

| Structure (SMILES) | fold change (FC) |
| --- | --- |
| Nc1nc(=O)n([C@@H]2CS[C@H](CO)O2)cc1F [EMTRICITABINE] | >88 |

Test system: Human immunodeficiency virus 1
Assay: Antiviral activity against HIV1 isolate 220 harboring reverse transcriptase K70E/M184V mutant gene by phenosense assay relative to wild type
Type: functional
Conditions: not given
How it was run: as §1

| Structure (SMILES) | fold change (FC) |
| --- | --- |
| Nc1nc(=O)n([C@@H]2CS[C@H](CO)O2)cc1F [EMTRICITABINE] | >88 |
